Results published in ChEMBL document CHEMBL4004828, “Synthesis and biological evaluation of fluorinated N-benzoyl and N-phenylacetoyl derivatives of 3-(4-aminophenyl)-coumarin-7-O-sulfamate as steroid sulfatase inhibitors” (Eur J Med Chem, 2017).

test system: SK-BR-3; assay: Cytotoxicity against human SKBR3 cells assessed as growth inhibition after 120 hrs by MTT assay; format: functional; conditions: SK-BR-3, 120 h
In short: (§1)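 Cells grown in phenol red-free high-glucose DMEM with 10% FBS, penicillin (62.6 µg/mL) and streptomycin (40 µg/mL) at 37 °C, 10% CO2, screened for Mycoplasma. Exponentially growing cells exposed to test agents for 120 h; viability read by MTT assay; GI50 derived.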

Question: With `NS(=O)(=O)Oc1ccc2cc(-c3ccc(NC(=O)c4ccc(F)c(F)c4)cc3)c(=O)oc2c1` as the compound, how does the GI50 read?
Answer: Its GI50 is over 100 µM.

Question: `NS(=O)(=O)Oc1ccc2cc(-c3ccc(NC(=O)c4ccc(F)cc4)cc3)c(=O)oc2c1` was tested. Which GI50 did it give?
Answer: Its GI50 is over 100 µM.

Question: Which GI50 does the source give for `NS(=O)(=O)Oc1ccc2cc(-c3ccc(F)c(F)c3)c(=O)oc2c1` here?
Answer: Its GI50 is over 100 µM.

Question: For `CC/C(=C(\c1ccccc1)c1ccc(OCCN(C)C)cc1)c1ccccc1` [TAMOXIFEN], which GI50 is on record?
Answer: The GI50 was 12.5 µM.

Question: For `NS(=O)(=O)Oc1ccc2ccc(=O)oc2c1`, which GI50 is on record?
Answer: Its GI50 is over 100 µM.

Question: Which GI50 does the source give for `NS(=O)(=O)Oc1ccc2cc(-c3cc(F)c(F)c(F)c3)c(=O)oc2c1` here?
Answer: The GI50 was 61.3 µM.

Question: How did the GI50 turn out when `NS(=O)(=O)Oc1ccc2cc(-c3ccc(NC(=O)Cc4cc(F)c(F)c(F)c4)cc3)c(=O)oc2c1` was run?
Answer: The GI50 was 36.1 µM.

test system: T47D; assay: Cytotoxicity against human T47D cells assessed as growth inhibition after 120 hrs by MTT assay; format: functional; conditions: not given; in short: as §1

Question: How did the GI50 turn out when `NS(=O)(=O)Oc1ccc2cc(-c3ccc(NC(=O)c4ccc(F)c(F)c4)cc3)c(=O)oc2c1` was run?
Answer: The GI50 was over 100 µM.

Question: For `NS(=O)(=O)Oc1ccc2cc(-c3ccc(NC(=O)c4ccc(F)cc4)cc3)c(=O)oc2c1`, which GI50 is on record?
Answer: The GI50 was over 100 µM.

Question: For `NS(=O)(=O)Oc1ccc2cc(-c3ccc(F)c(F)c3)c(=O)oc2c1`, which GI50 is on record?
Answer: Its GI50 is 43 µM.

Question: For `CC/C(=C(\c1ccccc1)c1ccc(OCCN(C)C)cc1)c1ccccc1` [TAMOXIFEN], which GI50 is on record?
Answer: Its GI50 is 10.6 µM.

Question: Which GI50 does the source give for `NS(=O)(=O)Oc1ccc2ccc(=O)oc2c1` here?
Answer: Its GI50 is over 100 µM.

Question: With `NS(=O)(=O)Oc1ccc2cc(-c3cc(F)c(F)c(F)c3)c(=O)oc2c1` as the compound, how does the GI50 read?
Answer: The GI50 was 30.7 µM.

Question: How did the GI50 turn out when `NS(=O)(=O)Oc1ccc2cc(-c3ccc(NC(=O)Cc4cc(F)c(F)c(F)c4)cc3)c(=O)oc2c1` was run?
Answer: The GI50 was 13.7 µM.

test system: MDA-MB-231; assay: Cytotoxicity against human MDA-MB-231 cells assessed as growth inhibition after 120 hrs by MTT assay; format: functional; conditions: MDA-MB-231, 120 h; in short: as §1

Question: `NS(=O)(=O)Oc1ccc2cc(-c3ccc(NC(=O)c4ccc(F)c(F)c4)cc3)c(=O)oc2c1` was tested. Which GI50 did it give?
Answer: The GI50 was over 100 µM.

Question: Which GI50 does the source give for `NS(=O)(=O)Oc1ccc2cc(-c3ccc(NC(=O)c4ccc(F)cc4)cc3)c(=O)oc2c1` here?
Answer: Its GI50 is over 100 µM.

Question: Which GI50 does the source give for `NS(=O)(=O)Oc1ccc2cc(-c3ccc(F)c(F)c3)c(=O)oc2c1` here?
Answer: Its GI50 is 61.5 µM.

Question: With `CC/C(=C(\c1ccccc1)c1ccc(OCCN(C)C)cc1)c1ccccc1` [TAMOXIFEN] as the compound, how does the GI50 read?
Answer: Its GI50 is 15.1 µM.

Question: For `NS(=O)(=O)Oc1ccc2ccc(=O)oc2c1`, which GI50 is on record?
Answer: Its GI50 is over 100 µM.

Question: `NS(=O)(=O)Oc1ccc2cc(-c3cc(F)c(F)c(F)c3)c(=O)oc2c1` was tested. Which GI50 did it give?
Answer: The GI50 was 56.3 µM.

Question: With `NS(=O)(=O)Oc1ccc2cc(-c3ccc(NC(=O)Cc4cc(F)c(F)c(F)c4)cc3)c(=O)oc2c1` as the compound, how does the GI50 read?
Answer: The GI50 was 11.7 µM.

target: T1, Steryl-sulfatase (Homo sapiens, UniProt P08842); assay: Inhibition of human placenta steroid sulfatase using p-nitrophenyl sulfate as substrate after 15 mins; conditions: not given
T1 sequence (P08842 whole entry): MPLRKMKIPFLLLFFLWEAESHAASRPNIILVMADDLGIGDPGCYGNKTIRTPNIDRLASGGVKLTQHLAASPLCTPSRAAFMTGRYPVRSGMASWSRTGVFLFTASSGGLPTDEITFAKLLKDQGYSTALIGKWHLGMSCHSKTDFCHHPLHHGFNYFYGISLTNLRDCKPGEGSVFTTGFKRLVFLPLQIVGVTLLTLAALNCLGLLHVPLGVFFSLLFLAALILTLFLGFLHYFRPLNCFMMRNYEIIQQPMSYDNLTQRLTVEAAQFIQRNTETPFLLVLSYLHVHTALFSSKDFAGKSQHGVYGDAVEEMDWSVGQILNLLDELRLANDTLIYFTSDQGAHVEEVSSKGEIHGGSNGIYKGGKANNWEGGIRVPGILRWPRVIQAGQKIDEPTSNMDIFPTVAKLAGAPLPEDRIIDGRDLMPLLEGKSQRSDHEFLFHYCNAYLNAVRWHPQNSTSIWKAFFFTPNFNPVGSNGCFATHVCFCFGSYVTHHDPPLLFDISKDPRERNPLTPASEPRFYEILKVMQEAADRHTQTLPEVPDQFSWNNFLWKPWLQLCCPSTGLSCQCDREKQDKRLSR
In short: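 STS extracted from human placenta, purified to homogeneity by multi-step chromatography; 5 U enzyme in 20 mM Tris–HCl pH 7.4 with 3 mM p-nitrophenyl sulfate and inhibitor 0.01–100 µM, 37 °C for 15 min. Stopped with 1 M NaOH; released p-nitrophenol read at 405 nm. Triplicate measurements; IC50 calculated.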

Question: For `NS(=O)(=O)Oc1ccc2cc(-c3ccc(NC(=O)c4ccc(F)c(F)c4)cc3)c(=O)oc2c1`, which IC50 is on record?
Answer: The IC50 was 0.18 µM.

Question: `NS(=O)(=O)Oc1ccc2cc(-c3ccc(NC(=O)c4ccc(F)cc4)cc3)c(=O)oc2c1` was tested. Which IC50 did it give?
Answer: The IC50 was 0.21 µM.

Question: For `NS(=O)(=O)Oc1ccc2cc(-c3ccc([N+](=O)[O-])cc3)c(=O)oc2c1`, which IC50 is on record?
Answer: The IC50 was 0.29 µM.

Question: `NS(=O)(=O)Oc1ccc2cc(-c3ccc(NC(=O)Cc4ccc(F)c(F)c4)cc3)c(=O)oc2c1` was tested. Which IC50 did it give?
Answer: Its IC50 is 0.36 µM.

Question: How did the IC50 turn out when `NS(=O)(=O)Oc1ccc2cc(-c3ccc(NC(=O)Cc4ccc(F)c(C(F)(F)F)c4)cc3)c(=O)oc2c1` was run?
Answer: The IC50 was 0.38 µM.

Question: How did the IC50 turn out when `NS(=O)(=O)Oc1ccc2cc(-c3ccc(NC(=O)Cc4c(F)c(F)c(F)c(F)c4F)cc3)c(=O)oc2c1` was run?
Answer: The IC50 was 0.34 µM.

Question: Which IC50 does the source give for `NS(=O)(=O)Oc1ccc2cc(-c3ccc(F)c(F)c3)c(=O)oc2c1` here?
Answer: The IC50 was 0.28 µM.

Question: Which IC50 does the source give for `NS(=O)(=O)Oc1ccc2cc(-c3ccc(NC(=O)c4c(F)c(F)c(F)c(F)c4F)cc3)c(=O)oc2c1` here?
Answer: The IC50 was 0.23 µM.

Question: How did the IC50 turn out when `NS(=O)(=O)Oc1ccc2cc(-c3ccc(NC(=O)Cc4ccccc4)cc3)c(=O)oc2c1` was run?
Answer: Its IC50 is 0.26 µM.

Question: How did the IC50 turn out when `NS(=O)(=O)Oc1ccc2ccc(=O)oc2c1` was run?
Answer: The IC50 was 1.38 µM.

Question: With `NS(=O)(=O)Oc1ccc2cc(-c3cc(F)c(F)c(F)c3)c(=O)oc2c1` as the compound, how does the IC50 read?
Answer: Its IC50 is 0.29 µM.

Question: Which IC50 does the source give for `NS(=O)(=O)Oc1ccc2cc(-c3ccc(NC(=O)c4ccccc4)cc3)c(=O)oc2c1` here?
Answer: Its IC50 is 0.49 µM.

Question: Which IC50 does the source give for `NS(=O)(=O)Oc1ccc2cc(-c3ccc(NC(=O)Cc4ccc(OC(F)(F)F)cc4)cc3)c(=O)oc2c1` here?
Answer: The IC50 was 0.44 µM.

Question: Which IC50 does the source give for `NS(=O)(=O)Oc1ccc2cc(-c3ccc(NC(=O)Cc4cc(F)c(F)c(F)c4)cc3)c(=O)oc2c1` here?
Answer: The IC50 was 0.3 µM.

test system: MCF7; assay: Cytotoxicity against human MCF7 cells assessed as growth inhibition after 120 hrs by MTT assay; format: functional; conditions: MCF7, 120 h; in short: as §1

Question: With `NS(=O)(=O)Oc1ccc2cc(-c3ccc(NC(=O)c4ccc(F)c(F)c4)cc3)c(=O)oc2c1` as the compound, how does the GI50 read?
Answer: The GI50 was over 100 µM.

Question: How did the GI50 turn out when `NS(=O)(=O)Oc1ccc2cc(-c3ccc(NC(=O)c4ccc(F)cc4)cc3)c(=O)oc2c1` was run?
Answer: Its GI50 is over 100 µM.

Question: How did the GI50 turn out when `NS(=O)(=O)Oc1ccc2cc(-c3ccc(F)c(F)c3)c(=O)oc2c1` was run?
Answer: Its GI50 is 30 µM.

Question: With `CC/C(=C(\c1ccccc1)c1ccc(OCCN(C)C)cc1)c1ccccc1` [TAMOXIFEN] as the compound, how does the GI50 read?
Answer: The GI50 was 6.8 µM.

Question: Which GI50 does the source give for `NS(=O)(=O)Oc1ccc2ccc(=O)oc2c1` here?
Answer: The GI50 was over 100 µM.

Question: With `NS(=O)(=O)Oc1ccc2cc(-c3cc(F)c(F)c(F)c3)c(=O)oc2c1` as the compound, how does the GI50 read?
Answer: Its GI50 is 32.6 µM.

Question: `NS(=O)(=O)Oc1ccc2cc(-c3ccc(NC(=O)Cc4cc(F)c(F)c(F)c4)cc3)c(=O)oc2c1` was tested. Which GI50 did it give?
Answer: The GI50 was 31.3 µM.
